This is an account of results in ChEMBL document CHEMBL1806433, “Cytotoxicity of aporphines in human colon cancer cell lines HCT-116 and Caco-2: an SAR study” (Bioorg Med Chem Lett, 2011).

Each structure is given as a SMILES string.

For assay [1], the system named is HCT-116. Briefly: Cytotoxicity against human HCT116 cells after 72 hrs by MTS assay. In kind it is functional, cell-based. Particulars: HCT-116, 72 h. Summed up: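 HCT-116 kept in McCoy's 5a with 10% FBS, 1% nonessential amino acids, 2% HEPES and 1% antibiotic at 37 °C, 5% CO2. Seeded at 5000-3,000 cells/well 24 or 48 h before treatment. Serial dilutions in DMSO (<0.5% in medium) applied for 72 h. MTS/phenazine methosulfate added for 3 h, OD490 read versus 0.5% DMSO controls. IC50 given as mean ± S.D. of three experiments.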

Assay [2] relates to Caco-2. Briefly: Cytotoxicity against human Caco2 cells after 72 hrs by MTS assay. Particulars: Caco-2, 72 h. In kind it is functional, cell-based. The procedure, abridged:
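Caco-2 grown in EMEM with 10% FBS, 1% nonessential amino acids, 1% L-glutamine and 1% antibiotic at 37 °C, 5% CO2. Cells plated at 5000-3,000/well 24 or 48 h before dosing. Serially diluted samples in DMSO (<0.5% in medium) for 72 h. Then MTS plus phenazine methosulfate for 3 h at 37 °C, OD490 read against 0.5% DMSO controls. IC50 reported as mean ± S.D. of three experiments.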

The nature of assay [3]: Cytotoxicity against human CCD-18Co cells after 72 hrs by MTS assay. In kind it is cell-based. Summed up: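 72 h exposure to serially diluted samples in DMSO (<0.5% in medium), with 0.5% DMSO controls in parallel. MTS reagent with phenazine methosulfate then added for 3 h at 37 °C. Absorbance at 490 nm gives cell number relative to controls. IC50 is the concentration giving 50% growth inhibition, reported as mean ± S.D. of three separate experiments.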

The subject of assay [4] is HCT-116. The assay can be described thus: Ratio of etoposide IC50 to compound IC50 for human HCT116 cells. Type of assay: functional.
Assay [5] concerns Caco-2. Briefly: Ratio of etoposide IC50 to compound IC50 for human Caco2 cells. Type of assay: functional.

In the case of `CCC(CC)COc1c(OC)cc2c3c1-c1cc4c(cc1C[C@@H]3N(C)CC2)OCO4`, the IC50 in the assay on HCT-116 [1] came to 26.6 µM; in the assay with Caco-2 [2], 22.8 µM; in assay [3], 50.7 µM.

On to `CCCCCOc1c(OC)cc2c3c1-c1cc4c(cc1C[C@@H]3N(C)CC2)OCO4`, for which the half-inhibitory concentration (IC50) in the assay with HCT-116 [1] worked out at 46.3 µM; with Caco-2 [2], 35.3 µM; in assay [3], 73.4 µM.

`COc1cc2c3c(c1OC(=O)c1ccccc1)-c1cc4c(cc1C[C@@H]3N(C)CC2)OCO4`: the figures for the IC50 (in the assay with HCT-116 [1]; in the assay with Caco-2 [2]; in assay [3]) were 25.2 µM, 25.9 µM and 45.1 µM, respectively.

For `COc1c(Br)c2c3c(c1OC)-c1cc4c(cc1C[C@@H]3N(C)CC2)OCO4`, the concentration for half-maximal inhibition (IC50) came to 100 µM with HCT-116 [1], 101 µM in the assay on Caco-2 [2] and 181 µM in assay [3].

As for `COc1cc2c3c(c1OC)-c1cc4c(cc1C[C@@H]3N(C(C)=O)CC2)OCO4`, the IC50 in the assay on HCT-116 [1] stood at 186 µM; with Caco-2 [2] it was 160 µM; in assay [3], 188 µM.

On to `CCOC(=O)N1CCc2cc(OC)c(OC)c3c2[C@@H]1Cc1cc2c(cc1-3)OCO2`, for which the IC50 with HCT-116 [1] was determined as 81.4 µM; with Caco-2 [2] it was 83.2 µM; in assay [3], 112 µM.

As to `COc1cc2c3c(c1OC)-c1cc4c(cc1C[C@@H]3N(S(C)(=O)=O)CC2)OCO4`, the half-inhibitory concentration (IC50) with HCT-116 [1] and in the assay with Caco-2 [2] was 196 µM in each case.

Regarding `CCOC(=O)N1CCc2cc(OC)c(O)c3c2[C@@H]1Cc1cc2c(cc1-3)OCO2`, the concentration for half-maximal inhibition (IC50) in the assay with HCT-116 [1] came out at 72.7 µM; with Caco-2 [2], 71.7 µM; in assay [3], 128 µM.

As to `CCOC(=O)N1CCc2cc(OC)c(OCC)c3c2[C@@H]1Cc1cc2c(cc1-3)OCO2`, the IC50 in the assay on HCT-116 [1] came to 73.3 µM; in the assay with Caco-2 [2] it was 73.5 µM; in assay [3], 134 µM.

With `CCOC(=O)N1CCc2cc(OC)c(OCc3ccccc3)c3c2[C@@H]1Cc1cc2c(cc1-3)OCO2`, the IC50 in the assay with HCT-116 [1] is 93.3 µM; in the assay with Caco-2 [2], 99.8 µM; in assay [3], 110 µM.

Consider `COc1cc2c(cc1OC)[C@H](Cc1ccc3c(c1)OCO3)N(C)CC2`, for which the IC50 in the assay on HCT-116 [1] and in the assay with Caco-2 [2] was 191 µM throughout.

Turning to `COc1cc2c(c(-c3ccc4c(c3)OCO4)c1OC)[C@H](C)N(C)CC2`, the half-inhibitory concentration (IC50) was 195 µM with HCT-116 [1] and 190 µM in the assay with Caco-2 [2].

On to `COc1cc2c3c(c1O)-c1cc4c(cc1C[C@@H]3N(C)CC2)OCO4` [DOMESTICINE], for which the IC50 worked out at 73.3 µM with HCT-116 [1], 73.5 µM with Caco-2 [2] and 134 µM in assay [3]. Moreover, the entries for the “Ratio IC50” value in the assay on HCT-116 [4] and in the assay on Caco-2 [5] were 3 and 4, respectively.

Take `COc1cc([C@@H]2c3cc4c(cc3[C@@H](O[C@@H]3O[C@@H]5CO[C@@H](C)O[C@H]5[C@H](O)[C@H]3O)[C@H]3COC(=O)[C@H]23)OCO4)cc(OC)c1O` [ETOPOSIDE]: the IC50 is 25.5 µM in the assay with HCT-116 [1], 18.6 µM in the assay on Caco-2 [2] and 44.4 µM in assay [3].

Take `COc1cc2c3c(c1OC)-c1cc4c(cc1CC3N(C)CC2)OCO4` (centres undefined) [NANTENINE]: the half-maximal inhibitory concentration (IC50) in the assay with HCT-116 [1] was 38.3 µM; in the assay on Caco-2 [2] it was 36.2 µM; in assay [3] it was 56.5 µM.
